According to ChEMBL document CHEMBL1145248, “Design, new synthesis, and calcilytic activity of substituted 3H-pyrimidin-4-ones” (Bioorg Med Chem Lett, 2005):

Biological target: T1, Extracellular calcium-sensing receptor (Homo sapiens, UniProt P41180)
T1 sequence (P41180 whole entry): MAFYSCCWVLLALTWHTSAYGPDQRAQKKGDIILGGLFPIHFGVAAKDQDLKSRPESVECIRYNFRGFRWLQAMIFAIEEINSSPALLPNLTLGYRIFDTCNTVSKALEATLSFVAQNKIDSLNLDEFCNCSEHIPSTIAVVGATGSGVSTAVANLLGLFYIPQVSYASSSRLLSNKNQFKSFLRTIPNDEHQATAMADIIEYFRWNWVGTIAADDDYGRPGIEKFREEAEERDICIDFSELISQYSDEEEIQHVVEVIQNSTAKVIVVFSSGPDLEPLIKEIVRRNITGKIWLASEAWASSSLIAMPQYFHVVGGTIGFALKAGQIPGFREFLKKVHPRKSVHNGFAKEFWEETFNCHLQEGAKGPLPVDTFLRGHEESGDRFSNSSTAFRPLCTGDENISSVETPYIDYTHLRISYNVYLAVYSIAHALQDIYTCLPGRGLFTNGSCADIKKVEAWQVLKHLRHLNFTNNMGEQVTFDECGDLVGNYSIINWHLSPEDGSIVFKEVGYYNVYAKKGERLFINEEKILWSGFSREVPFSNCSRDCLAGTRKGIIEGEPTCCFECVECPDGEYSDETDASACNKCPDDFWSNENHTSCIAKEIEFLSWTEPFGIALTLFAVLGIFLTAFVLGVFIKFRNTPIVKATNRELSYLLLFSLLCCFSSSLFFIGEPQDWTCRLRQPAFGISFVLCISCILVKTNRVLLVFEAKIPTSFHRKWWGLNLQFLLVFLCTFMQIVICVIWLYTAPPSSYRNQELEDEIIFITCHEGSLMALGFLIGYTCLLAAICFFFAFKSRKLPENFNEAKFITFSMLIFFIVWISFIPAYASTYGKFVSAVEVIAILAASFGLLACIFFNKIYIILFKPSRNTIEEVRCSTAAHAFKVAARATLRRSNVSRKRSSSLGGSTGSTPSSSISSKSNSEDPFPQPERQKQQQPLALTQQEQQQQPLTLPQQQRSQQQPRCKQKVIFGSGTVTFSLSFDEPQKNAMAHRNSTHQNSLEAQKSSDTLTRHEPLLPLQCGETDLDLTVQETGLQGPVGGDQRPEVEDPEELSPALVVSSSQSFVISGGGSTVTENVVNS
Experiment: Inhibitory concentration was evaluated for in vitro calcilytic activity against human calcium receptor
Outline: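 HEK 293 4.0-7 cells stably expressing human CaR, loaded with fluo-3. Intracellular Ca2+ rise triggered by raising extracellular Ca2+ from 1.0 to 1.3 mM. Peak fluorescence normalized to the response without compound. Eight concentrations tested in duplicate, top concentration 30 µM. IC50 normalized to an internal reference standard run in parallel in each assay.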

Row | SMILES | IC50
1 | Cc1nc(-c2ccccc2O)n(CCc2cccc(F)c2)c(=O)c1C | 170 nM
2 | Cc1cc(=O)n(CCc2cccc(F)c2)c(-c2ccccc2O)n1 | 1100 nM
3 | CCc1c(C)nc(-c2ccccc2O)n(CCc2ccccc2F)c1=O | 97 nM
4 | Cc1c(C(F)(F)F)nc(-c2ccccc2O)n(CCc2ccccc2)c1=O | 800 nM
5 | Cc1cc(=O)n(CCc2ccccc2)c(-c2ccccc2O)n1 | 1900 nM
6 | O=c1c2c(nc(-c3ccccc3O)n1CCc1cccc(F)c1)CCC2 | 200 nM
7 | CCCc1c(C)nc(-c2ccccc2O)n(CCc2cccc(F)c2)c1=O | 140 nM
8 | Cc1nc(-c2ccccc2O)n(CCc2cccc(F)c2)c(=O)c1C(C)C | 95 nM
9 | CCc1c(C)nc(-c2ccccc2O)n(CCc2ccccc2)c1=O | 100 nM
10 | O=c1c2c(nc(-c3ccccc3O)n1CCc1ccccc1)CCCC2 | 140 nM
11 | O=c1c2c(nc(-c3ccccc3O)n1CCc1ccccc1)CCC2 | 200 nM
12 | Cc1nc(-c2ccccc2O)n(CCc2ccccc2)c(=O)c1C | 200 nM
13 | Cc1cc(=O)n(CCc2ccccc2F)c(-c2ccccc2O)n1 | 1600 nM
